According to ChEMBL document CHEMBL3861974, “Discovery of a Selective Aurora A Kinase Inhibitor by Virtual Screening” (J Med Chem, 2016):
Active and inactive are the calls of the source. The calls are words filed in the database; no cut-off is given here.

Experiments:
[1] = Glutathione reactivity at 30 uM assessed as GSH adduct formation after 24 hrs in presence of 5 mM GSH, pH 7.4 buffer at 37 degC by LC-MS method
Outline: (§1)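 Test compound at 30 µM was incubated with 5 mM GSH in H2O/CH3CN (4:1) at 37 °C and followed by LC-MS over 24 h. The GSH adduct was identified by MS. Parent was quantified by integrating its 310 nm absorption peak against 9-methylcarbazole as internal control. Values are the average of two independent experiments.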

Homo sapiens = species: Homo sapiens; experiment: Selectivity index, ratio of IC50 for Aurora-B/INCENP (unknown origin) to IC50 for His-tagged human Aurora A kinase ([…] residues) expressed in Escherichia coli BL21 (DE3) Rosetta cells
[2] = target: Death-associated protein kinase 2 (Homo sapiens, UniProt Q9UIK4); experiment: Binding affinity to human DAPK2 expressed in Escherichia coli BL21 cells incubated for 1 hr by active site directed binding competition assay
Death-associated protein kinase 2, sequence (Q9UIK4 whole entry): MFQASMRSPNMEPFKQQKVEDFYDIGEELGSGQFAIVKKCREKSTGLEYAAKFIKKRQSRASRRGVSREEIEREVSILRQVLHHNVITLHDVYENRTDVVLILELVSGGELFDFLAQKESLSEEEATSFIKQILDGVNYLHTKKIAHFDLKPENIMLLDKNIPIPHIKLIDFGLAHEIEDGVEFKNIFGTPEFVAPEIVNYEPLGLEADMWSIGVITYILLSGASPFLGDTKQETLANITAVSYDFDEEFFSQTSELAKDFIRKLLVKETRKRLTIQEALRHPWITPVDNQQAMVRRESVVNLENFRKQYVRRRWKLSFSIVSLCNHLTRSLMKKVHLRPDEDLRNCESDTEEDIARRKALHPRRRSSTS
Outline: (§2)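 Kinome scan of 456 kinases using an active-site-directed binding competition assay, followed by determination of binding affinities (Kd). Aurora B in this scan was free enzyme without INCENP.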

[3] = target: T1, Phosphatidylinositol 5-phosphate 4-kinase type-2 gamma (Homo sapiens, UniProt Q8TBX8); experiment: Binding affinity to human PIP5K2C expressed in Escherichia coli BL21 cells incubated for 1 hr by active site directed binding competition assay; outline: as §2
T1 sequence (Q8TBX8 whole entry): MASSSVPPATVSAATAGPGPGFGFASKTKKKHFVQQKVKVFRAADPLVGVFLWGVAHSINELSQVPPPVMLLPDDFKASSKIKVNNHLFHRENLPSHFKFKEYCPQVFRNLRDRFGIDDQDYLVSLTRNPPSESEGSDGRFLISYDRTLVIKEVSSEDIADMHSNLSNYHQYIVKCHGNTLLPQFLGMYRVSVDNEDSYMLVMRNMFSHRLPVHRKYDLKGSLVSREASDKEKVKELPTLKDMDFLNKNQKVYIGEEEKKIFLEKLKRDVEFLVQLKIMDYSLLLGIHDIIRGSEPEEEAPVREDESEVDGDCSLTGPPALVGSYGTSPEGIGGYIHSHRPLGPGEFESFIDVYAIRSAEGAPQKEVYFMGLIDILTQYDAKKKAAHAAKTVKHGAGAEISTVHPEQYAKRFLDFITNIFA

[4] = target: T2, Aurora kinase A (Homo sapiens) (UniProt O14965); experiment: Inhibition of Aurora A kinase localization at spindle microtubules in human HeLa Kyoto cells at 10 uM incubated for 20 hrs; type: cell-based
T2 sequence (whole entry): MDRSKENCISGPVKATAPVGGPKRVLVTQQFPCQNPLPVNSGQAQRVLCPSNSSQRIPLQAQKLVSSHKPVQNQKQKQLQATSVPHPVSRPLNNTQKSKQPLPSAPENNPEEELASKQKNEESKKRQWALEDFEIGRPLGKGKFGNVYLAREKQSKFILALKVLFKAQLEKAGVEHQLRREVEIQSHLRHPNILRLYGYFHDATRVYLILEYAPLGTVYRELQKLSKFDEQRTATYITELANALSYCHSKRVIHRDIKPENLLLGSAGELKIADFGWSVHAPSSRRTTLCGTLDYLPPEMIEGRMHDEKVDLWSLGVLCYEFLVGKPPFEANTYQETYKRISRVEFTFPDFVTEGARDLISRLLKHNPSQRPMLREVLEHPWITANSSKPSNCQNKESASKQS
Outline: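 HeLa Kyoto cells were treated overnight, then immunostained for Aurora A and TPX2 with DNA counterstain. Aurora A at spindle microtubules versus centrosomes was assessed by fluorescence imaging.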

HeLa Kyoto = experiment: Increase in mitotic index in human HeLa Kyoto cells incubated for 20 hrs; type: functional, cell-based
Outline: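 HeLa Kyoto cells were incubated overnight with compound, and the fraction of mitotic cells was scored. The experiment was repeated twice; mean ± SD.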

Aurora kinase A = target: T3, Aurora kinase A (Homo sapiens, UniProt O14965); experiment: Inhibition of Aurora A kinase autophosphorylation at Thr288 in human HeLa Kyoto cells incubated for 20 hrs; type: cell-based
T3 sequence (O14965 whole entry): T2 sequence (whole entry)

[5] = Glutathione reactivity at 30 uM assessed as retention time for GSH adduct formation after 24 hrs in presence of 5 mM GSH, pH 7.4 buffer at 37 degC by LC-MS method; outline: as §1

For `CCc1ccc(/N=C2\S/C(=C\c3ccnc(Nc4ccc(C(=O)O)cn4)c3)C(=O)N2C)cc1`, the Drug metabolism [1] was 50%, the Stability [1] was “Stable” and the Ratio IC50 (Homo sapiens) was 75. For the same compound, the Kd [2] was 450 nM, the Kd [3] was 480 nM and the inhibition [4] was “Active”. The Activity (HeLa Kyoto) was “Dose-dependent effect”, the IC50 (Aurora kinase A) was 760 nM and the Retention time [5] was 1.29 min.
